Test system: U2OS
Test: Multiplex assay against U2OS
Format: toxicity, cell-based
Settings: human
In short: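 Live cells carried four stains from seeding: Hoechst33342, BioTracker Green Microtubule Cytoskeleton Dye, MitoTracker Red and Annexin V Alexa Fluor 680. They were imaged on a CQ1 microscope at 37°C and 5% CO2 after compound addition. Using CellPathfinder machine-learning gating, cells were split into Hoechst high-intensity objects or normal cells, normal cells into healthy, pyknosed or fragmented nuclei, and pyknosed cells into mitotic or apoptotic; tubulin, mitochondrial-mass and membrane-permeability phenotypes are per cents of healthy-nucleus cells.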

[1] = 12 h, 1 µM, compound concentration 1 uM, replicate 1
[2] = 12 h, 1 µM, compound concentration 1 uM, replicate 2
[3] = 12 h, 10 µM, compound concentration 10 uM, replicate 1
[4] = 12 h, 10 µM, compound concentration 10 uM, replicate 2
[5] = 24 h, 1 µM, compound concentration 1 uM, replicate 1
[6] = 24 h, 1 µM, compound concentration 1 uM, replicate 2
[7] = 24 h, 10 µM, compound concentration 10 uM, replicate 1
[8] = 24 h, 10 µM, compound concentration 10 uM, replicate 2
[9] = 48 h, 1 µM, compound concentration 1 uM, replicate 1
[10] = 48 h, 1 µM, compound concentration 1 uM, replicate 2
[11] = 48 h, 10 µM, compound concentration 10 uM, replicate 1
[12] = 48 h, 10 µM, compound concentration 10 uM, replicate 2

## O=C(CCCc1ccccc1)Nc1nc2ccccc2c(=O)s1
[1]
  Population Apoptotic (%): 92%
  Population Fragmented Nuclei (%): 26%
  Population Healthy Nuclei (%): 64%
  Population Hoechst High Intensity Objects (%): 2%
  Population Membrane Permeable-Phenotype (%): 4%
  Population Mitochondria Different-Phenotype (%): 2%
  Population Mitotic Cells (%): 7%
  Population Normal (%): 97%
  Population Pyknosed Nuclei (%): 9%
  Population Tubulin-Different-Phenotype (%): 1%
  Total Cell Count: 274
[2]
  Population Apoptotic (%): 55%
  Population Fragmented Nuclei (%): 17%
  Population Healthy Nuclei (%): 74%
  Population Hoechst High Intensity Objects (%): 0%
  Population Membrane Permeable-Phenotype (%): 7%
  Population Mitochondria Different-Phenotype (%): 3%
  Population Mitotic Cells (%): 44%
  Population Normal (%): 100%
  Population Pyknosed Nuclei (%): 7%
  Population Tubulin-Different-Phenotype (%): 2%
  Total Cell Count: 113
[3]
  Population Apoptotic (%): 72%
  Population Fragmented Nuclei (%): 31%
  Population Healthy Nuclei (%): 58%
  Population Hoechst High Intensity Objects (%): 2%
  Population Membrane Permeable-Phenotype (%): 2%
  Population Mitochondria Different-Phenotype (%): 0%
  Population Mitotic Cells (%): 28%
  Population Normal (%): 97%
  Population Pyknosed Nuclei (%): 9%
  Population Tubulin-Different-Phenotype (%): 1%
  Total Cell Count: 270
[4]
  Population Apoptotic (%): 100%
  Population Fragmented Nuclei (%): 20%
  Population Healthy Nuclei (%): 67%
  Population Hoechst High Intensity Objects (%): 4%
  Population Membrane Permeable-Phenotype (%): 7%
  Population Mitochondria Different-Phenotype (%): 6%
  Population Mitotic Cells (%): 0%
  Population Normal (%): 95%
  Population Pyknosed Nuclei (%): 11%
  Population Tubulin-Different-Phenotype (%): 6%
  Total Cell Count: 101
[5]
  Population Apoptotic (%): 79%
  Population Fragmented Nuclei (%): 22%
  Population Healthy Nuclei (%): 68%
  Population Hoechst High Intensity Objects (%): 1%
  Population Membrane Permeable-Phenotype (%): 4%
  Population Mitochondria Different-Phenotype (%): 2%
  Population Mitotic Cells (%): 20%
  Population Normal (%): 98%
  Population Pyknosed Nuclei (%): 9%
  Population Tubulin-Different-Phenotype (%): 2%
  Total Cell Count: 325
[6]
  Population Apoptotic (%): 84%
  Population Fragmented Nuclei (%): 17%
  Population Healthy Nuclei (%): 73%
  Population Hoechst High Intensity Objects (%): 0%
  Population Membrane Permeable-Phenotype (%): 8%
  Population Mitotic Cells (%): 15%
  Population Normal (%): 100%
  Population Tubulin-Different-Phenotype (%): 3%
  Total Cell Count: 141
[7]
  Population Apoptotic (%): 86%
  Population Fragmented Nuclei (%): 25%
  Population Healthy Nuclei (%): 65%
  Population Hoechst High Intensity Objects (%): 2%
  Population Membrane Permeable-Phenotype (%): 5%
  Population Mitochondria Different-Phenotype (%): 1%
  Population Mitotic Cells (%): 13%
  Population Normal (%): 97%
  Population Pyknosed Nuclei (%): 9%
  Population Tubulin-Different-Phenotype (%): 4%
  Total Cell Count: 319
[8]
  Population Apoptotic (%): 100%
  Population Fragmented Nuclei (%): 19%
  Population Healthy Nuclei (%): 71%
  Population Hoechst High Intensity Objects (%): 1%
  Population Membrane Permeable-Phenotype (%): 8%
  Population Mitochondria Different-Phenotype (%): 2%
  Population Mitotic Cells (%): 0%
  Population Normal (%): 98%
  Population Tubulin-Different-Phenotype (%): 3%
  Total Cell Count: 124
[9]
  Population Apoptotic (%): 91%
  Population Fragmented Nuclei (%): 13%
  Population Healthy Nuclei (%): 76%
  Population Hoechst High Intensity Objects (%): 7%
  Population Membrane Permeable-Phenotype (%): 3%
  Population Mitochondria Different-Phenotype (%): 2%
  Population Mitotic Cells (%): 8%
  Population Normal (%): 92%
  Population Pyknosed Nuclei (%): 9%
  Population Tubulin-Different-Phenotype (%): 1%
  Total Cell Count: 394
[10]
  Population Apoptotic (%): 87%
  Population Fragmented Nuclei (%): 19%
  Population Healthy Nuclei (%): 71%
  Population Hoechst High Intensity Objects (%): 5%
  Population Mitochondria Different-Phenotype (%): 3%
  Population Mitotic Cells (%): 12%
  Population Normal (%): 94%
  Population Pyknosed Nuclei (%): 8%
  Population Tubulin-Different-Phenotype (%): 6%
  Total Cell Count: 192
[11]
  Population Apoptotic (%): 91%
  Population Fragmented Nuclei (%): 20%
  Population Healthy Nuclei (%): 70%
  Population Hoechst High Intensity Objects (%): 2%
  Population Membrane Permeable-Phenotype (%): 5%
  Population Mitochondria Different-Phenotype (%): 0%
  Population Mitotic Cells (%): 8%
  Population Normal (%): 97%
  Population Pyknosed Nuclei (%): 8%
  Population Tubulin-Different-Phenotype (%): 3%
  Total Cell Count: 427
[12]
  Population Apoptotic (%): 95%
  Population Fragmented Nuclei (%): 15%
  Population Healthy Nuclei (%): 72%
  Population Hoechst High Intensity Objects (%): 0%
  Population Membrane Permeable-Phenotype (%): 9%
  Population Mitochondria Different-Phenotype (%): 3%
  Population Mitotic Cells (%): 4%
  Population Normal (%): 99%
  Population Pyknosed Nuclei (%): 12%
  Population Tubulin-Different-Phenotype (%): 5%
  Total Cell Count: 175

Reference: ChEMBL document CHEMBL5058577, “EUbOPEN Chemogenomics Library 2 (Multiplex)” (2022)
